Source: article PMC11410521 (Biochemical pharmacology, 2024)
Several values for one entry are separate records, joined by “and”; a condition that tells them apart may be missing. Identical values can stand only once. Like-named read-outs stand apart in the source and are kept apart here.

Tests used:
human FABP1 [1] = biological target: T1, human FABP1 (Homo sapiens, UniProt P07148); experiment: DAUDA displacement assay of cannabinoid binding to FABP1
T1 sequence (P07148 1-127): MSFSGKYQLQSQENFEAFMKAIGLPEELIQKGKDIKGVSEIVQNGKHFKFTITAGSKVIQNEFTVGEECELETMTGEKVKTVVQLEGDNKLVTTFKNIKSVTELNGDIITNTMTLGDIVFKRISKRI
Summary of the method: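 Purified human FABP1, protein quantified by BCA and held on ice in gel filtration buffer with 0.5 mM DTT, titrated with test cannabinoid displacing DAUDA. Fluorescence spectra scanned at 600 nm/min, PMT 800 V. Bound-DAUDA signal extracted by singular value decomposition. Kd from ternary binding model fit; EC50 from three-parameter dose-response fit. Mean ± SD, three days, ≥2 protein batches.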

[2] = Kinetics of THC metabolite formation in pooled human liver microsomes; type: in vitro ADME; settings: human, pooled human liver microsomes, pooled HLMs 0.1 mg/mL
Summary of the method: (§1)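 Pooled HLMs at 0.1 mg/mL with nominal THC 0.05–5 μM in 100 mM potassium phosphate pH 7.4. After 5 min preincubation at 37 °C, 1 mM NADPH was added and reactions ran 2 min, within time linearity. Quench was acetonitrile/1% formic acid with 11-OH-THC-d3, then LC-MS/MS. Michaelis-Menten fits used bead-measured free THC; linear fits gave CLint,u where saturation was absent. Three days, duplicates.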

[3] = tested on: pooled human liver microsomes; experiment: as above; type: in vitro ADME; settings: pooled HLMs 0.1 mg/mL; mean ± SD, 3 days
Summary of the method: as §1

CYP2C9 = experiment: THC incubations with recombinant CYP2C9 in the presence and absence of FABP1; type: in vitro ADME, human; settings: human
Summary of the method: (§2)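 Recombinant CYP2C9 (Supersomes) at 1 nM (0.0016 mg/mL microsomal protein), with seven nominal THC concentrations of 10–640 nM in pH 7.4 phosphate buffer, ±20 μM FABP1 added before 5 min preincubation at 37 °C. Started with 1 mM NADPH, 1 min, with a no-NADPH control. Quench was acetonitrile/formic acid with 11-OH-THC-d3, then LC-MS/MS. Km,u and kcat came from Michaelis-Menten fits against free THC; matched pairs, separate days.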

recombinant CYP2C9 = experiment: as above; type: in vitro ADME, human; settings: recombinant CYP2C9, absence of FABP1
Summary of the method: as §2

CYP2C19 = experiment: THC incubations with recombinant CYP2C19 in the presence and absence of FABP1; type: in vitro ADME, human; settings: human
Summary of the method: (§3)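 Recombinant CYP2C19 (Supersomes) at 1 nM (0.013 mg/mL microsomal protein), with nominal THC 0.02–1.0 μM, ±20 μM FABP1 added before 5 min preincubation at 37 °C. Started with 1 mM NADPH, 2 min, with a no-NADPH control, then quench and LC-MS/MS. Matched ±FABP1 pairs. Michaelis-Menten fits against free THC from bead measurements, with a mass-balance calculation when FABP1 was present. Replicates on separate days.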

recombinant CYP2C19 = experiment: as above; type: in vitro ADME, human
Summary of the method: as §3

CYP3A4 = experiment: THC incubations with recombinant CYP3A4 in the presence and absence of FABP1; type: in vitro ADME, human; settings: human
Summary of the method: (§4)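 Recombinant CYP3A4 (Supersomes) at 0.625 nM (0.004 mg/mL microsomal protein), with seven nominal THC concentrations of 0.156–3.75 μM, ±20 μM FABP1 added before 5 min preincubation at 37 °C. Started with 1 mM NADPH, 1 min, with a no-NADPH control, then LC-MS/MS. M4 data were fitted to an allosteric sigmoidal model (K0.5, h); other metabolites used Michaelis-Menten fits, against free THC; matched pairs.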

recombinant CYP3A4 = experiment: as above; type: in vitro ADME, human
Summary of the method: as §4

[4] = THC unbound fraction in human liver microsome incubations; type: in vitro ADME; settings: pooled liver microsomes, pH 7.4
Summary of the method: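 Magnetic silica beads (200 μL), washed three times, were pre-equilibrated 30 min on ice with HLM protein at incubation concentration in 0.5 mL buffer. THC was added at each nominal kinetic concentration and incubated 30 min at 37 °C with shaking, then cooled 5 min. Total and supernatant samples were quenched and measured by LC-MS/MS; fu = Cfree/Ctotal.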

[5] = THC unbound fraction in incubations with recombinant CYPs; type: in vitro ADME; settings: human, recombinant CYP3A4 microsomes (Supersomes), pH 7.4
Summary of the method: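 Magnetic silica beads (50 μL), washed three times, were pre-equilibrated 30 min on ice with recombinant CYP at incubation protein concentration in 0.2 mL buffer. THC was added at each nominal kinetic concentration and incubated 30 min at 37 °C with shaking, then cooled 5 min at room temperature. Total and supernatant THC were measured by LC-MS/MS; fu = Cfree/Ctotal.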

recombinant CYPs = experiment: THC metabolite formation by a panel of recombinant CYPs; type: in vitro ADME, human; settings: 10 μM THC
Summary of the method: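 Individual recombinant CYPs (10 pmol/mL) across a twelve-enzyme panel were preincubated 5 min at 37 °C with 10 μM THC in 100 mM potassium phosphate pH 7.4. Reactions were started with 1 mM NADPH and ran 15 min, then were quenched with acetonitrile/1% formic acid containing 11-OH-THC-d3 and analysed by LC-MS/MS. Relative formation was the metabolite/internal-standard peak-area ratio; peaks below S/N 5 were not quantified.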

[6] = tested on: human liver microsomes from three individual donors; experiment: Impact of FABP1 on THC metabolism in HLMs from individual donors; type: in vitro ADME; settings: HLM incubations
[7] = cited from earlier work
[8] = tested on: HLMs and recombinant CYP2C9; settings: cited from earlier work; for Km: in HLM
human FABP1 [9] = biological target: T1, human FABP1; settings: read-out: Kd previously reported; cited from earlier work
[10] = cited from earlier work; remark: listed apart in the source
[11] = tested on: human liver microsomes from six individual liver donors; type: in vitro ADME; settings: for inhibition of M3 formation in donor HL-109: HL-109: low CYP2C19 activity, high CYP3A activity, no CYP3A5 expression
Summary of the method: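 HLMs from six donors (2 CYP3A5 expressors, 4 non-expressors), 1 mg/mL, were preincubated 10 min with 0.5 μM CYP3cide plus 1 mM NADPH, with a methanol vehicle control. They were diluted 40-fold to 0.025 mg/mL in buffer with 1 mM NADPH, then 2 μM THC was added. Reactions ran 2 min before quench and LC-MS/MS. % activity remaining was normalised to vehicle, in duplicate.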

[12] = recombinant CYP3A4, absence of FABP1, allosteric sigmoidal model
[13] = THC depletion, 500 nM nominal, 0.2% BSA

Structure (SMILES): CCCCC/C=C\C/C=C\C/C=C\C/C=C\CCCC(=O)OC(CO)CO [2AG, 2-arachidonoylglycerol]
- EC50 (human FABP1 [1]): 180 ± 20 nM
- Kd (human FABP1 [1]): 60 ± 40 nM

Structure (SMILES): C=C(C)[C@@H]1CCC(C)=C[C@H]1c1c(O)cc(CCCCC)cc1O [CBD, cannabidiol]
- EC50 (human FABP1 [1]): 920 ± 70 nM

Structure (SMILES): CCCCC/C=C\C/C=C\C/C=C\C/C=C\CCCC(=O)NCCO [AEA, anandamide]
- EC50 (human FABP1 [1]): 310 ± 140 nM

Structure (SMILES): CCCCCc1cc(O)c2c(c1)OC(C)(C)[C@@H]1CCC(C)=C[C@@H]21 [THC, Δ9-tetrahydrocannabinol]
- EC50 (human FABP1 [1]): 220 ± 130 nM
- Km at 2 min ([2]; Km,unbound of M2 formation, free THC concentrations): > 45 nM
- Km at 2 min ([2]; Km,unbound of M3 formation, free THC concentrations): > 45 nM
- Km at 2 min ([2]; Km,unbound of M4 formation, no saturation, linear): > 45 nM
- Vmax of 11-OH-THC formation [3]: 521 ± 53 pmol/min/mg HLM
- Km at 1 min (CYP2C9; recombinant CYP2C9 (Supersomes) with 20 μM FABP1, Km,u + FABP1, 11-OH-THC formation, recombinant CYP2C9, 20 μM FABP1): > 20 nM
- Km at 1 min (CYP2C9; recombinant CYP2C9 (Supersomes), Km,u −FABP1, 11-OH-THC formation, recombinant CYP2C9, absence of FABP1): 0.8 nM
- Km (recombinant CYP2C9; read-out: Km,u −FABP1, 11-OH-THC formation): 0.77 ± 0.16 nM
- kcat −FABP1, 11-OH-THC formation (recombinant CYP2C9): 0.2 s⁻¹ and 0.2 ± 0.0145 s⁻¹
- Km at 2 min (CYP2C19; recombinant CYP2C19 (Supersomes) with 20 μM FABP1, Km,u + FABP1, 11-OH-THC formation, recombinant CYP2C19, 20 μM FABP1): 5.2 ± 0.64 nM
- Km at 2 min (CYP2C19; recombinant CYP2C19 (Supersomes) with 20 μM FABP1, Km,u + FABP1, M3 formation, recombinant CYP2C19, 20 μM FABP1): 4.7 ± 0.72 nM
- Km at 2 min (CYP2C19; recombinant CYP2C19 (Supersomes), Km,u −FABP1, 11-OH-THC formation, recombinant CYP2C19, absence of FABP1): 2.2 nM
- Km at 2 min (CYP2C19; recombinant CYP2C19 (Supersomes), Km,u −FABP1, M3 formation, recombinant CYP2C19, absence of FABP1): 2.2 nM
- kcat + FABP1, 11-OH-THC formation (recombinant CYP2C19; recombinant CYP2C19, 20 μM FABP1): 0.133 ± 0.0333 s⁻¹
- kcat −FABP1, 11-OH-THC formation (recombinant CYP2C19; recombinant CYP2C19, absence of FABP1): 0.233 s⁻¹ and 0.233 ± 0.0113 s⁻¹
- Km at 1 min (CYP3A4; recombinant CYP3A4 (Supersomes) with 20 μM FABP1, Km,u + FABP1, M2 formation, recombinant CYP3A4, 20 μM FABP1): > 20 nM
- Km at 1 min (CYP3A4; recombinant CYP3A4 (Supersomes) with 20 μM FABP1, Km,u + FABP1, M4 formation, recombinant CYP3A4, 20 μM FABP1): > 20 nM
- Km at 1 min (CYP3A4; recombinant CYP3A4 (Supersomes), Km,u of the other three major metabolites, formed mainly by recombinant CYP3A4/5): > 10 nM
- Km at 1 min (CYP3A4; recombinant CYP3A4 (Supersomes), Km,u −FABP1, M2 formation, recombinant CYP3A4, absence of FABP1): 29 ± 19 nM
- Km at 1 min (CYP3A4; recombinant CYP3A4 (Supersomes), Km,u −FABP1, M3 formation, recombinant CYP3A4, absence of FABP1): 18 ± 13 nM
- M3 formation by recombinant CYP3A4 in the presence of FABP1 (recombinant CYP3A4; 20 μM FABP1): completely abolished
- K0.5,u −FABP1, M4 formation (recombinant CYP3A4; [12]): 43 ± 25 nM
- hill slope (h), M4 formation (recombinant CYP3A4; [12]): 1.4 ± 0.5
- fraction unbound at 30 min [4]: 0.015 ± 0.001
- fraction unbound at 30 min [5]: 0.15 ± 0.02
- velocity of 11-OH-THC formation by CYP2C9 and CYP2C19 relative to CYP2D6 (recombinant CYPs): ~ 3 fold
- velocity of 11-OH-THC formation by CYP2C9 and CYP2C19 relative to other CYPs (recombinant CYPs): > 10 fold
- decrease in free concentrations of THC by FABP1 binding ([6]; 2 μM THC, 20 μM FABP1 vs absence): 86%
- free THC in the absence of FABP1 ([6]; 2 μM nominal THC): 14 nM
- free THC in the presence of FABP1 ([6]; 2 μM nominal THC, 20 μM FABP1): 2 nM
- dose recovered in urine and feces ([7]; after iv administration): less than 1%
- THC exposure (AUC) in CYP2C9*3/*3 carriers compared to CYP2C9*1/*1 carriers ([7]; after oral dosing): 3 fold
- hepatic extraction ratio [7]: around 0.8
- increase of AUC of THC when co-administered with ketoconazole [7]: ~ 80%
- contribution of CYP2C9 to THC clearance (fraction metabolized) ([7]; estimated from AUC in CYP2C9 genotypes): about 70%
- THC exposure on co-administration of rifampicin ([7]; oral dosing of THC): decreases THC exposure
- THC metabolic clearance in pooled HLMs assigned to CYP2C9 [8, 13]: 91% and > 90%
- THC metabolic clearance in pooled HLMs assigned to CYP2D6 [8, 13]: 9%
- Km ([8]; read-out: unbound Km (Km,u) for 11-OH-formation): 8 nM
- Km ([8]; read-out: unbound Km (Km,u) for THC depletion): 7 nM
- Kd (human FABP1 [9]): 2900 nM
- blood to plasma ratio [10]: 0.67
- plasma protein binding fu ([10]; plasma): 0.01

Structure (SMILES): Cc1ccc(-c2c(-c3nn(C)c4ncnc(N5CC[C@H](N6CCCCC6)C5)c34)cnn2C)cc1 [CYP3cide]
- inhibition of M4 formation in donors without CYP3A5 expression ([11]; CYP3cide 0.5 μM): ~100%
- inhibition of M3 formation in donor HL-109 [11]: ~100%

Structure (SMILES): CCC1(c2ccccc2)NC(=O)N(Cc2ccccc2)C1=O (single isomer, unassigned; (+)) [Benzylnirvanol, (+)-N-3-benzylnirvanol]
- inhibition of M3 formation in donor HL-109 [11]: no impact
